In ChEMBL document CHEMBL1275372, “Conformationally restricted homotryptamines. Part 7: 3-cis-(3-aminocyclopentyl)indoles as potent selective serotonin reuptake inhibitors” (J Med Chem, 2010):
One block for each compound: values may come before it. Calls of active or inactive are those of the source. The calls are words filed in the database; no cut-off is given here.

Assays:
[1] = molecular target: Sodium-dependent serotonin transporter (Homo sapiens, UniProt P31645); assay: Binding affinity to human SERT
Chain of Sodium-dependent serotonin transporter (P31645 whole entry): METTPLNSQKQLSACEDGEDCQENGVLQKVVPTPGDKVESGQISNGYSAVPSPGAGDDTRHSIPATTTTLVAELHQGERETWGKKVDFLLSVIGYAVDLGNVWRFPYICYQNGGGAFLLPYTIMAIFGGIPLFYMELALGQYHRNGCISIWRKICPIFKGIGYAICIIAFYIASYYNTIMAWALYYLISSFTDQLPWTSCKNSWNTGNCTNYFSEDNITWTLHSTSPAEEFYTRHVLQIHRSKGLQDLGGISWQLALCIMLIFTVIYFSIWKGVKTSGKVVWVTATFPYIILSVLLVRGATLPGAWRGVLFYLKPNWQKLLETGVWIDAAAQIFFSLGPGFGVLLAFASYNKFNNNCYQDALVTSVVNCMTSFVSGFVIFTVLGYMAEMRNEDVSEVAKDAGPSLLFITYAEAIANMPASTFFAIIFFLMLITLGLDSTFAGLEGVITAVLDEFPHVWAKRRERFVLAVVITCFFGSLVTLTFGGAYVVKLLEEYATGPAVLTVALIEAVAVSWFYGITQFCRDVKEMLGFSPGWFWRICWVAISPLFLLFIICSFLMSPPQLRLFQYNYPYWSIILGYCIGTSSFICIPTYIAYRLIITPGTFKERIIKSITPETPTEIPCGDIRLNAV

[2] = molecular target: Sodium-dependent noradrenaline transporter (Homo sapiens, UniProt P23975); assay: Binding affinity to human NET
Chain of Sodium-dependent noradrenaline transporter (P23975 whole entry): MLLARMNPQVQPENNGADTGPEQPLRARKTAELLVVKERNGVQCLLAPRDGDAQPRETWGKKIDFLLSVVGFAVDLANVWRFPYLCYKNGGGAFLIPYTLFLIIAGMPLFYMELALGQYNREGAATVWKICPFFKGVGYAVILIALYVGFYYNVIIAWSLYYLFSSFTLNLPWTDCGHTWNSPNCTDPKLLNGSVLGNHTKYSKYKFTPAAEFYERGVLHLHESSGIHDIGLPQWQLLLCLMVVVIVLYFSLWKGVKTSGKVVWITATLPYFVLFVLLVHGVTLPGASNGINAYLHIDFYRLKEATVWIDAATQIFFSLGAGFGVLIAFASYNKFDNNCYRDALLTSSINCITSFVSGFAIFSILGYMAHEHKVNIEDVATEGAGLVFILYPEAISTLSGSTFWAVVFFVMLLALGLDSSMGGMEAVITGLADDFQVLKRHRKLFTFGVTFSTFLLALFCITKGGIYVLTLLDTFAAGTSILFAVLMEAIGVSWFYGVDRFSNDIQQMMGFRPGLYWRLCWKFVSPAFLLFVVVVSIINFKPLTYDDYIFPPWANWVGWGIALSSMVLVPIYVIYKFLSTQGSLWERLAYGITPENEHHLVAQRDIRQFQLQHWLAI

[3] = molecular target: Sodium-dependent dopamine transporter (Homo sapiens, UniProt Q01959); assay: Binding affinity to human DAT
Chain of Sodium-dependent dopamine transporter (Q01959 whole entry): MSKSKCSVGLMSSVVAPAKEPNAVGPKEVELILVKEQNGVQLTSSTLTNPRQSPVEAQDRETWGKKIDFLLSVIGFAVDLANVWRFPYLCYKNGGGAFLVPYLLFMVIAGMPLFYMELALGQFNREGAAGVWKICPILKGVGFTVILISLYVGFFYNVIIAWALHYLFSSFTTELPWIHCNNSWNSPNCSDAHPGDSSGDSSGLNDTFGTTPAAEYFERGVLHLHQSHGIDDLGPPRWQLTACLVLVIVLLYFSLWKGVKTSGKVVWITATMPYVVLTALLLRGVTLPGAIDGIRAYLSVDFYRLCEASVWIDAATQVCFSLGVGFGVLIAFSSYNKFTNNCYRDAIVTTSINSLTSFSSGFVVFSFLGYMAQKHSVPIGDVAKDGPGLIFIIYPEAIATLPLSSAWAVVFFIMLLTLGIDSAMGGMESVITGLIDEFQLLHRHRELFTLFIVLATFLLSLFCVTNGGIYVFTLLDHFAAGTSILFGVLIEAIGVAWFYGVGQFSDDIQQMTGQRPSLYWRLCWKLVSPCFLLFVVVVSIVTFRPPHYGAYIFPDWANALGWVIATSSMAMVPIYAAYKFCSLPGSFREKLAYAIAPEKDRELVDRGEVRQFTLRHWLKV

[4] = molecular target: T1, 5-hydroxytryptamine receptor 1A (Homo sapiens, UniProt P08908); assay: Binding affinity to 5HT1A receptor
T1 sequence (P08908 whole entry): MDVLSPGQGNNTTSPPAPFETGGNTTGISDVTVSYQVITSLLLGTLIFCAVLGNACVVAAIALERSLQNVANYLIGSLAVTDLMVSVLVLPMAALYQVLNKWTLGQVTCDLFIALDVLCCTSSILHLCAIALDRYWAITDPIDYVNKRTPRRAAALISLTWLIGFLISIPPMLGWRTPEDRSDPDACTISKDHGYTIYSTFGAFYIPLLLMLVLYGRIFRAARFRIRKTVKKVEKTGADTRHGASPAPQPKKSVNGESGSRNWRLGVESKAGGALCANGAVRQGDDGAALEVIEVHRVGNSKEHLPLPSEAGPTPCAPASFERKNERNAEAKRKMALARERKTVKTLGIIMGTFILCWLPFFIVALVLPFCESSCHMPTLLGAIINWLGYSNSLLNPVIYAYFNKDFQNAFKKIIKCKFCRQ

[5] = molecular target: 5-hydroxytryptamine receptor 1B (Homo sapiens, UniProt P28222); assay: Binding affinity to 5HT1B receptor
Chain of 5-hydroxytryptamine receptor 1B (P28222 whole entry): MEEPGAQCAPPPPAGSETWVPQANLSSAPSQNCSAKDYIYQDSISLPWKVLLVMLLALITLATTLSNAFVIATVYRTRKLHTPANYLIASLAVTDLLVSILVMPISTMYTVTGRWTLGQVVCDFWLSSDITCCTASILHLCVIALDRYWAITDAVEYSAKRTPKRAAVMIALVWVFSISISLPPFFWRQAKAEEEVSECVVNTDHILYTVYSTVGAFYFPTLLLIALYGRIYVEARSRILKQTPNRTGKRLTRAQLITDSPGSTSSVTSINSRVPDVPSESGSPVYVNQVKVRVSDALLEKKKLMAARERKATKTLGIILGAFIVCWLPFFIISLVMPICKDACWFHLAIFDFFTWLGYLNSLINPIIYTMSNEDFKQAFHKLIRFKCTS

[6] = molecular target: 5-hydroxytryptamine receptor 2A (Homo sapiens, UniProt P28223); assay: Binding affinity to 5HT2A receptor
Chain of 5-hydroxytryptamine receptor 2A (P28223 whole entry): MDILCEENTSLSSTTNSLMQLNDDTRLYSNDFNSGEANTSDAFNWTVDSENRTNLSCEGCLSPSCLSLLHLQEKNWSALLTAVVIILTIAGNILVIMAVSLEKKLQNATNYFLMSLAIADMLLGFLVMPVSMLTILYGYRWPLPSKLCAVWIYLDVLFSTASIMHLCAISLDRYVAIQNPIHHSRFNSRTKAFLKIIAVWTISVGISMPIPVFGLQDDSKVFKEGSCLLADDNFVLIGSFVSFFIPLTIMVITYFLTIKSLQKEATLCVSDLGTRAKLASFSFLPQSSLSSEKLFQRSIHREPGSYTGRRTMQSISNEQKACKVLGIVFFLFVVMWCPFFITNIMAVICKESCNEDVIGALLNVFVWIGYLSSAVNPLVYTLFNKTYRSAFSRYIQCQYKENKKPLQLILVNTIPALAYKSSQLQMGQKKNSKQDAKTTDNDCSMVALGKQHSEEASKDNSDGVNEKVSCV

[7] = molecular target: 5-hydroxytryptamine receptor 2B (Homo sapiens, UniProt P41595); assay: Binding affinity to 5HT2B receptor
Chain of 5-hydroxytryptamine receptor 2B (P41595 whole entry): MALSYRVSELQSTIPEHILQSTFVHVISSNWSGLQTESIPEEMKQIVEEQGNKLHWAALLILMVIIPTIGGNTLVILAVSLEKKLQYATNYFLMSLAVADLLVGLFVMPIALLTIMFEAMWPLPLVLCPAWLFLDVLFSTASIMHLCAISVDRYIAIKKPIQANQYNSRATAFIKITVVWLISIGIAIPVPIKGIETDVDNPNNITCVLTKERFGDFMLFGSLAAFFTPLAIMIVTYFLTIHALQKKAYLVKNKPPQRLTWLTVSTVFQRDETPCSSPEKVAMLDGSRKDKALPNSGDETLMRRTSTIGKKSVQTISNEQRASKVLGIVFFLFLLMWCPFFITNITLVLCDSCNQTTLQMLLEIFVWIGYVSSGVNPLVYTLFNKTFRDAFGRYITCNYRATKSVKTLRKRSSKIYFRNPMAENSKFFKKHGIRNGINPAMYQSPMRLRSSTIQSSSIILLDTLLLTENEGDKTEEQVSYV

[8] = molecular target: T2, 5-hydroxytryptamine receptor 2C (Homo sapiens, UniProt P28335); assay: Binding affinity to 5HT2C receptor
T2 sequence (P28335 whole entry): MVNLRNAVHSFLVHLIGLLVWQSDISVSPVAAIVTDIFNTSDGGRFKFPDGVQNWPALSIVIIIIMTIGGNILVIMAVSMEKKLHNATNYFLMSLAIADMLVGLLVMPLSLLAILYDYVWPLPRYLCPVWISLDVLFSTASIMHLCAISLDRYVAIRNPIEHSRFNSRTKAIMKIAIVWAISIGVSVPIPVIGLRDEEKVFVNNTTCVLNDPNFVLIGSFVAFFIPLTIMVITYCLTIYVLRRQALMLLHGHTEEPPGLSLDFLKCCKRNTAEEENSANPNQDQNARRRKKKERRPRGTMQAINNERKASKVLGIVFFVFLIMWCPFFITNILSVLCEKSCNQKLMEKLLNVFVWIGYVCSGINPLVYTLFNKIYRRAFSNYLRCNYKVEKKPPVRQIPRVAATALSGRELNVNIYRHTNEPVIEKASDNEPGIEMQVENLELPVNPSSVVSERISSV

[9] = molecular target: 5-hydroxytryptamine receptor 4 (Homo sapiens, UniProt Q13639); assay: Binding affinity to 5HT4 receptor
Chain of 5-hydroxytryptamine receptor 4 (Q13639 whole entry): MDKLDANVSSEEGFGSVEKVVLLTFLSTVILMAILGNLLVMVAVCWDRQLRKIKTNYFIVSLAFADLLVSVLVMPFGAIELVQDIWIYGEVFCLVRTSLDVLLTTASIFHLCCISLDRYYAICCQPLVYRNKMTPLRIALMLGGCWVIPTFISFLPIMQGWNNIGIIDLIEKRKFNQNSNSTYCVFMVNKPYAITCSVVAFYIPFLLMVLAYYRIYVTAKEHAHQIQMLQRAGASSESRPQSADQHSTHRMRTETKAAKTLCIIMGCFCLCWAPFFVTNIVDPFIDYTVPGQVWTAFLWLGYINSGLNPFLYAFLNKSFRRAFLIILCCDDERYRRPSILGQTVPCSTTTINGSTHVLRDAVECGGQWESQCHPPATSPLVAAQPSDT

[10] = molecular target: 5-hydroxytryptamine receptor 5A (Homo sapiens, UniProt P47898); assay: Binding affinity to 5HT5A receptor
[11] = molecular target: 5-hydroxytryptamine receptor 6 (Homo sapiens, UniProt P50406); assay: Binding affinity to 5HT6 receptor
[12] = molecular target: 5-hydroxytryptamine receptor 7 (Homo sapiens, UniProt P34969); assay: Binding affinity to 5HT7 receptor
Chain of 5-hydroxytryptamine receptor 7 (P34969 whole entry): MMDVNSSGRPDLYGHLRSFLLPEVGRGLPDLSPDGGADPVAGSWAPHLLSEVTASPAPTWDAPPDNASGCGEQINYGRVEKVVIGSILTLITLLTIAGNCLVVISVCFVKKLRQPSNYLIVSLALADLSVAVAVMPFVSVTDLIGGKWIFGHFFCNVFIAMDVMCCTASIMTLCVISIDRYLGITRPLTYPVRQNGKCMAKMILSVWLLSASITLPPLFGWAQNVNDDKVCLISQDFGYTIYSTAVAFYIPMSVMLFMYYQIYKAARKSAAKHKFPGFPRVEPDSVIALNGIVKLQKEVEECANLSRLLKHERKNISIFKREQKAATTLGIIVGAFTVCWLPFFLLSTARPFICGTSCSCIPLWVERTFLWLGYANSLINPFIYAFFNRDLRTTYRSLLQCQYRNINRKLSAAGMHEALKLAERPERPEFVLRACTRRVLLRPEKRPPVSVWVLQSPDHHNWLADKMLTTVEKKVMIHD

[13] = molecular target: D(1A) dopamine receptor (Homo sapiens, UniProt P21728); assay: Binding affinity to dopamine D1
Chain of D(1A) dopamine receptor (P21728 whole entry): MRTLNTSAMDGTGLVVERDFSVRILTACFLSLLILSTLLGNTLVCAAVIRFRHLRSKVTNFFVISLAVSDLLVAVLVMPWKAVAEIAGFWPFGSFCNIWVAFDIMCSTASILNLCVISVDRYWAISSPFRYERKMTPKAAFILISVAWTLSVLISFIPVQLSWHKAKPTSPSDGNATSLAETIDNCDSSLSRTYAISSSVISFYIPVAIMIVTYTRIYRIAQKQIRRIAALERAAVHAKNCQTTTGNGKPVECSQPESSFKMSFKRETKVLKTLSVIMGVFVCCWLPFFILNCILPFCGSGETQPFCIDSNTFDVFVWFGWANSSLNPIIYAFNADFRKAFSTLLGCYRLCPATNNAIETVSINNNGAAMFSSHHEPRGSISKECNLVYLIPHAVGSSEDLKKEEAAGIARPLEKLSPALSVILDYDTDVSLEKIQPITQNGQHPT

[14] = molecular target: D(2) dopamine receptor (Homo sapiens, UniProt P14416); assay: Binding affinity to dopamine D2
Chain of D(2) dopamine receptor (P14416 whole entry): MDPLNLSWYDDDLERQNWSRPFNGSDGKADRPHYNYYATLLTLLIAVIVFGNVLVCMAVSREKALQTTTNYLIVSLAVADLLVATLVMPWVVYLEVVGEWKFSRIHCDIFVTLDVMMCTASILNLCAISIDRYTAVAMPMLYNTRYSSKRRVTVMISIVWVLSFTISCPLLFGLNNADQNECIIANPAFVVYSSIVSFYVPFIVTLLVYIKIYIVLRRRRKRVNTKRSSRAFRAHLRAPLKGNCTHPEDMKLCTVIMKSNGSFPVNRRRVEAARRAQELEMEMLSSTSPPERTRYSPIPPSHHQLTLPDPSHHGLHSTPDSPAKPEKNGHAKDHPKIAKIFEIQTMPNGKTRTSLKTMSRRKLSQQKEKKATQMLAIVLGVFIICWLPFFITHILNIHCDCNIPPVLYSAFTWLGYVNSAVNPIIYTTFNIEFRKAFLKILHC

[15] = system: Rattus norvegicus; assay: Increase in extracellular serotonin levels in po dosed rat frontal cortex; assay type: functional, organism-based
Outline: (§1)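 In vivo microdialysis in rat frontal cortex measuring extracellular serotonin. Oral doses were 1 and 3 mg/kg, with a reference SSRI at 5 mg/kg po; an iv arm used 1.0 mg/kg. Change is expressed as percent increase over vehicle-treated controls, with significance tested against vehicle.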

[16] = system: Rattus norvegicus; assay: Increase in extracellular serotonin levels in rat frontal cortex at 3 mg/kg, po by microdialysis method relative to untreated control; assay type: functional; outline: as §1
[17] = system: Rattus norvegicus; assay: Increase in extracellular serotonin levels in rat frontal cortex at 5 mg/kg, po by microdialysis method relative to untreated control; assay type: functional, organism-based; design: dose 5 mg/kg; outline: as §1
[18] = system: Brain; assay: Drug concentration in rat brain at 3 mg/kg, po after 2 hrs by microdialysis method; assay type: ADME, organism-based; design: dose 3 mg/kg, route oral; conditions: in vivo
Outline: (§2)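 Rats dosed orally at 3 mg/kg as part of the frontal-cortex microdialysis experiments. Drug levels in brain and plasma sampled at 2 h after dosing. Oral bioavailability, Tmax and half-life are reported from the same oral 3 mg/kg dosing in rat.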

[19] = Drug concentration in rat plasma at 3 mg/kg, po after 2 hrs by microdialysis method; assay type: ADME, organism-based; design: dose 3 mg/kg, route oral; outline: as §2
[20] = Oral bioavailability in rat plasma at 3 mg/kg by microdialysis method; assay type: ADME, organism-based; outline: as §2
[21] = Tmax in rat at 3 mg/kg, po by microdialysis method; assay type: ADME, organism-based; design: dose 3 mg/kg, route oral; conditions: in vivo; outline: as §2
[22] = Half life in rat at 3 mg/kg, po by microdialysis method; assay type: ADME, organism-based; design: dose 3 mg/kg, route oral; conditions: in vivo; outline: as §2

Compound: CCCNC1CCC(c2c[nH]c3ccc(C#N)cc23)C1 (stereo not drawn)
IC50 [1]: 30 nM

Compound: CNC1CCC(c2c[nH]c3ccc(C#N)cc23)C1 (stereo not drawn)
IC50 [1]: 8.5 nM

Compound: CCN(CC)C1CCC(c2c[nH]c3ccc(F)cc23)C1 (stereo not drawn)
IC50 [1]: 7.3 nM

IC50 [1]: 6.8 nM
Compound: N#Cc1ccc2[nH]cc(C3CCC(N4Cc5ccccc5C4)C3)c2c1 (stereo not drawn)

Compound: CCN(C)C1CCC(c2c[nH]c3ccc(C#N)cc23)C1 (stereo not drawn)
IC50 [1]: 1.6 nM

Compound: CN(C)C1CCC(c2c[nH]c3cc(Cl)ccc23)C1 (stereo not drawn)
IC50 [1]: 6.5 nM

Compound: CN(C)[C@H]1CC[C@H](c2c[nH]c3ccc(C#N)cc23)C1
IC50 [1]: 0.97 nM

Compound: CN(C)C1CCC(c2c[nH]c3ccc(C#N)cc23)C1 (stereo not drawn)
IC50 [1]: 0.48 nM

Compound: N#Cc1ccc2[nH]cc(C3CCC(N4CCCC4)C3)c2c1 (stereo not drawn)
IC50 [1]: 3 nM

Compound: CN(C)C1CCC(c2c[nH]c3cc(F)ccc23)C1 (stereo not drawn)
IC50 [1]: 5.1 nM

Compound: CCNC1CCC(c2c[nH]c3ccc(C#N)cc23)C1 (stereo not drawn)
IC50 [1]: 6.6 nM

IC50 [1]: 10 nM
Compound: N#Cc1ccc2[nH]cc(C3CCC(NCCc4ccccc4)C3)c2c1 (stereo not drawn)

Compound: CN(C)[C@H]1CC[C@@H](c2c[nH]c3ccc(C#N)cc23)C1
IC50 [1]: 0.38 nM

IC50 [1]: 6.2 nM
Compound: CN(CCc1ccccc1)C1CCC(c2c[nH]c3ccc(C#N)cc23)C1 (stereo not drawn)

Compound: CN(C)C1CCC(c2c[nH]c3cccc(Br)c23)C1 (stereo not drawn)
IC50 [1]: 5.3 nM

IC50 [1]: 15 nM
Compound: N#Cc1ccc2[nH]cc(C3CCC(NCc4ccccc4)C3)c2c1 (stereo not drawn)

Compound: CN(C)C1CCC(c2c[nH]c3c(Cl)cccc23)C1 (stereo not drawn)
IC50 [1]: 1.4 nM

Compound: CN(C)C1CCC(c2c[nH]c3c(F)cccc23)C1 (stereo not drawn)
IC50 [1]: 3.3 nM

Compound: CN(C)[C@@H]1CC[C@H](c2c[nH]c3ccc(C#N)cc23)C1
IC50 [1]: 0.22 nM | IC50 [2]: 6900 nM | IC50 [3]: 1300 nM | IC50 [4]: 1300 nM | IC50 [5]: 340 nM | IC50 [6]: 840 nM | IC50 [7]: > 10000 nM | IC50 [8]: > 10000 nM | IC50 [9]: > 30000 nM | IC50 [10]: > 1000 nM | IC50 [11]: 37 nM | IC50 [12]: > 1000 nM | IC50 [13]: 7200 nM | IC50 [14]: > 30000 nM | Activity [15]: Dose-dependent effect | Activity [16]: 150% | Activity [17]: Active | Drug uptake [18]: 1000 nM | concentration at 2 h [19]: 820 nM | bioavailability [20]: 51% | Tmax [21]: 60 min | half-life [22]: 33 min

Compound: Fc1ccc2[nH]cc(C3CCC(N4CCCC4)C3)c2c1 (stereo not drawn)
IC50 [1]: 2.9 nM

Compound: CN(C)[C@@H]1CC[C@@H](c2c[nH]c3ccc(F)cc23)C1
IC50 [1]: 2.8 nM

Compound: CN(C)[C@@H]1CC[C@@H](c2c[nH]c3ccc(C#N)cc23)C1
IC50 [1]: 1.3 nM

Compound: N#Cc1ccc2[nH]cc(C3CCC(N4CCCCC4)C3)c2c1 (stereo not drawn)
IC50 [1]: 65 nM

Compound: CCN(C)C1CCC(c2c[nH]c3ccc(F)cc23)C1 (stereo not drawn)
IC50 [1]: 3.7 nM

Compound: N#Cc1ccc2[nH]cc(C3CCC(N)C3)c2c1 (stereo not drawn)
IC50 [1]: 32 nM

Compound: CN(C)C1CCC(c2c[nH]c3ccc(Br)cc23)C1 (stereo not drawn)
IC50 [1]: 4.3 nM

Compound: CN(C)C1CCC(c2c[nH]c3ccc(Cl)cc23)C1 (stereo not drawn)
IC50 [1]: 3 nM

Compound: N#Cc1ccc2[nH]cc(C3CCC(N4CCOCC4)C3)c2c1 (stereo not drawn)
IC50 [1]: 110 nM

Compound: CCN(CC)C1CCC(c2c[nH]c3ccc(C#N)cc23)C1 (stereo not drawn)
IC50 [1]: 6.2 nM

Compound: CN(C)C1CCC(c2c[nH]c3cccc(F)c23)C1 (stereo not drawn)
IC50 [1]: 31 nM

Compound: CN(C)C1CCC(c2c[nH]c3cc(Br)ccc23)C1 (stereo not drawn)
IC50 [1]: 9.6 nM

IC50 [1]: 6.5 nM
Compound: N#Cc1ccc2[nH]cc(C3CCC(N4CCc5ccccc5C4)C3)c2c1 (stereo not drawn)

Compound: CN(C)C1CCC(c2c[nH]c3c(Br)cccc23)C1 (stereo not drawn)
IC50 [1]: 1.6 nM

Compound: CN(C)C1CCC(c2c[nH]c3ccc(F)cc23)C1 (stereo not drawn)
IC50 [1]: 1.7 nM

IC50 [1]: 5.3 nM
Compound: CN(Cc1ccccc1)C1CCC(c2c[nH]c3ccc(C#N)cc23)C1 (stereo not drawn)

Compound: CN(C)[C@@H]1CC[C@H](c2c[nH]c3ccc(F)cc23)C1 (single isomer, unassigned)
IC50 [1]: 2.4 nM

Compound: CN(C)[C@H]1CC[C@H](c2c[nH]c3ccc(F)cc23)C1
IC50 [1]: 5.9 nM
